# Bioassay records as filed in PubChem BioAssay.
# Rows were chosen to be rich in hits. Some 2.3% of all compounds tested hit in one or more screens of this group.
# ATG4B inh = ATG4B protease inhibitors, primary screen, biochemical, fluorescence, uHTS | hit rate 0.51% among 340,000 | inhibition, % at 8.33 µM | ATG4B cleavage of LC3-PLA2, NBD-HPC fluorescence, 1 h; in the data active means inhibition above about 40%
# SR-BI HDL uptake = inhibitors of SR-BI mediated HDL lipid uptake, primary screen, ldlA[mSR-BI] cells, fluorescence, single point; Scavenger receptor class B member 1 (Mus musculus), Q61009; ldlA[mSR-BI] CHO cells, DiI-HDL uptake fluorescence, 3 h; inhibition, % at 12.5 µM; hit rate 0.96% among 320,000; AID 488896, 2010;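 active means mean replicate inhibition of at least 70% and a set share of replicates each scoring 70 or more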
# Target sequence (Q61009 whole entry, looked up): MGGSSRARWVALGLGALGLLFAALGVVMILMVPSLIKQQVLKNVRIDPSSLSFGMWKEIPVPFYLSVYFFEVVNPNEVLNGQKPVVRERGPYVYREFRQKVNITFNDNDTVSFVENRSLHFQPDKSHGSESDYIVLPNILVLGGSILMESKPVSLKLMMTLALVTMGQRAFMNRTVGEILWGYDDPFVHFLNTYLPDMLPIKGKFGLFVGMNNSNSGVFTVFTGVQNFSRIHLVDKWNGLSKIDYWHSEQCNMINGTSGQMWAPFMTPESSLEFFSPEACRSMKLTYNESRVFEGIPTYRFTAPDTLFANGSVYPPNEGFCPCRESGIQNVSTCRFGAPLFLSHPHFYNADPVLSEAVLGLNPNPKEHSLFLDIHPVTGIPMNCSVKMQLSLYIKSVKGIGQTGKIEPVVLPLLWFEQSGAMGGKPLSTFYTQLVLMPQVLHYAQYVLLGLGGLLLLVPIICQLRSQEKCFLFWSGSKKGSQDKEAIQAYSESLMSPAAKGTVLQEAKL
# CAL PDZ FP-1 = untagged CAL PDZ binding inhibitors, primary screen, biochemical, fluorescence polarization, HTS. Golgi-associated PDZ and coiled-coil motif-containing protein (Homo sapiens), Q9HD26. purified CAL PDZ, TMR-peptide fluorescence polarization, 1 h. inhibition, % at 24.9 µM. hit rate 0.92% among 300,000;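 active means mean inhibition of at least 30% with at least half of replicates also reaching 30%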
# CAL PDZ FP-2 = CAL PDZ peptide-binding inhibitors, primary screen, biochemical, fluorescence polarization, Cer-tagged CAL PDZ, HTS; inhibition, % at 20 µM; Golgi-associated PDZ and coiled-coil motif-containing protein (Homo sapiens), Q9HD26; AID 504414, 2011; purified CAL PDZ, TMR-peptide fluorescence polarization, 1 h; hit rate 0.02% among 330,000;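 active means highest replicate inhibition of at least 40%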
#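 Read-out basis: mP drop reported as inhibition | Assay system: Tagged CAL PDZ protein CerCALP, purified | Benchmarks: Unlabelled peptide for full inhibition, DMSO wells as neutral | Schedule: 1 h incubation at room temperature before polarization reading | Buffer or medium: Sodium phosphate/NaCl buffer pH 7.4 with TCEP, IgG, Thesit | Doses: Single point, 20 µM | Measured by: Fluorescence polarization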
# SR-BI uptake up = activators of SR-BI mediated DiI-HDL uptake, primary screen, ldlA[mSR-BI] CHO cells, DiI fluorescence. 3 h; 100 = double the neutral-control signal. activation, % at 12.5 µM. hit rate 0.096% among 320,000;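 active means mean replicate activation of at least 60% and every replicate at or above 60%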
#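 Test system: SR-BI-overexpressing, LDLR-lacking CHO cells; Also added: labelled HDL, 10 µg/mL; Measured by: bottom-read cell fluorescence after medium removal, ex 550/em 595 nm; Timing: 3 h uptake period with compound, 37 °C; Buffer or medium: F12, 0.5% BSA, 25 mM HEPES; Doses: single compound concentration, delivered by pin transfer.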
# Numbers stand for hits; n = inactive; x = no result shown; ! = a repeat was not active.
SMILES,ATG4B inh,SR-BI HDL uptake,CAL PDZ FP-1,CAL PDZ FP-2,SR-BI uptake up
CC(C)C[C@@H](CN1CCCC1CN1C(=S)NC[C@@H]1Cc1ccc(O)cc1)N1C[C@H](Cc2ccc(O)cc2)N(CC2CCCCC2)C1=S (some centres not stated),x,n,n,n,76
COC(=O)C1=C(C(=O)OC)SC(=C2C(=S)C(C)(C)N(C(=O)C(C)C)c3ccccc32)S1,n,n,n,n,n
COc1c(O)cnn(-c2ccccc2)c1=O,n,n,n,n,n
CCOC(=O)c1c(NC(=O)c2ccn(CC)n2)sc2c1CCCC2,n,72,n,n,n
CCC(=O)N(C(=O)CC)N1CCN(c2ccncc2S(=O)(=O)N2CCCCC2)CC1,n,n,n,n,n
CCC(C)N(C(=O)CSc1nc(-c2cccs2)nc2ccccc12)C1CCS(=O)(=O)C1 (configuration not stated),n,n,n,n,n
Cc1cc2ccccn2c1C(=O)c1cc([N+](=O)[O-])cc([N+](=O)[O-])c1,n,82,n,n,n
Cc1ccc(N(CC(=O)N2CCOCC2)S(C)(=O)=O)cc1,n,n,n,n,n
CCN1C(=O)/C(=C2/Sc3ccc(OC)cc3N2C)SC1=Nc1cccc(O)c1,n,94,n,n,n
COc1ccc(C(=O)COC(=O)c2cnc(C)cn2)cc1OC,n,n,x,n,n
O=C(NC(=S)NNC(=O)c1ccccc1O)c1ccccc1,n,100,n,n,n
Cc1ccc(C2C3C(=O)N(c4ccc(C)cc4)C(=O)C3N3CCCN23)cc1 (configuration not stated),n,n,n,n,n
CCC(C(=O)NC1C(=O)N2C(C(=O)O)=C(CSc3nnc(C)s3)CSC12)c1ccccc1 (configuration not stated),n,n,x,n,74
N=C1SCC(=O)N1c1ncc(Cc2ccccc2Cl)s1,n,n,30.1,n,n
Oc1[nH]c2ccccc2c1N=Nc1ccccn1,n,n,n,n,n
CCN(C(=O)CCCC(=O)N(CC)c1ccccc1)c1ccccc1,n,n,63.2,n,n
Oc1ccccc1C1=NN(c2ccccc2)C(c2ccc(F)cc2)C1 (configuration not stated),n,74,n,n,n
CCn1cc(C(=O)NC2CCCCCC2)c2cc(OC)c(OC)cc2c1=O,n,n,48,n,n
CCC1(c2ccccc2)NC(=O)N(CC(=O)NCCN2C(=O)S/C(=C\c3cccnc3)C2=O)C1=O (configuration not stated),n,n,n,n,n
Cc1ccc2nc(N3CCN(Cc4nnnn4C4CCCC4)CC3)c(C#N)cc2c1,n,n,55.2,n,n
O=C(NCc1ccccc1Cl)C1CCN(S(=O)(=O)c2ccc(N3CCCC3=O)cc2)CC1,n,113.8,n,n,x
O=C(NCCCN1CCOCC1)c1ccc(CS(=O)(=O)c2c(Cl)cccc2Cl)o1,n,n,x,n,n
COc1ccc(NC(=O)C2CCN(S(=O)(=O)c3ccc(OC)c(OC)c3)CC2)c(OC)c1,n,n,n,n,n
O=c1ccc2[n+]([O-])c3ccc(O)cc3oc-2c1,n,n,71.4,43.1,n
COc1ccc(Cl)cc1/C=C/c1ccc2cccc(O)c2n1,n,83.3,n,n,n
SMILES,ATG4B inh,SR-BI HDL uptake,CAL PDZ FP-1,CAL PDZ FP-2,SR-BI uptake up
O=C(NC(=S)NNC(=O)c1ccccc1O)c1cccs1,n,114,n,n,n
Cc1c(-c2ccccc2)cnc2c(C)cccc12,n,n,x,n,n
Cc1ccc(S(=O)(=O)N2CCN(C(=O)COC(=O)c3cc([N+](=O)[O-])ccc3NCCO)CC2)c(C)c1,n,79,x,n,n
COc1cc(SC)ccc1C(=O)Nc1ccncc1,n,n,31,n,n
O=C(CC(Cc1ccccc1)c1ccco1)NCc1ccco1 (configuration not stated),n,n,n,n,n
Cc1ccccc1NC(=O)Cc1c[nH]c2ccccc12,n,n,n,n,n
CC1CCN(C(=O)CCc2nnc3ccc(N4CCC5(CC4)OCCO5)nn23)CC1,n,n,n,n,n
CN1CCN(C2=C(NS(=O)(=O)c3cccs3)C(=O)c3ccccc3C2=O)CC1,n,n,n,n,n
